Assay results from ChEMBL document CHEMBL2380248, “Matrix metalloproteinase inhibitors based on the 3-mercaptopyrrolidine core” (J Med Chem, 2013).
The source made the active and inactive calls. The calls are words filed in the database; no cut-off is given here.

How the values were obtained:
[1] = target: Matrix metalloproteinase-14 (Homo sapiens, UniProt P50281); assay: Inhibition of MMP-14 (unknown origin) using Mca-PLGLDpa-AR-NH2 as substrate preincubated for 30 mins by fluorescence assay; details: read-out: Ki(app)
Procedure, shortened: (§1)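 Fluorogenic assay at 25°C in 50 mM HEPES pH 7.5, 10 mM CaCl2, 200 mM NaCl, 0.01% Brij-35, 5 μM TCEP. Inhibitor in DMSO preincubated 30 min with enzyme (0.2–7 nM), then started with Mca-PLGLDpa-AR-NH2 (4 μL of […] in 50% DMSO); product release followed at λex 328/λem 393 nm.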

Collagenase 3 = Collagenase 3 (Homo sapiens, UniProt P45452); assay: Inhibition of MMP-13 (unknown origin) using Mca-PLGLDpa-AR-NH2 as substrate preincubated for 30 mins by fluorescence assay; details: read-out: Ki(app); procedure, shortened: as §1
[2] = target: T1, Matrix metalloproteinase-9 (Homo sapiens, UniProt P14780); assay: Inhibition of MMP-9 (unknown origin) using Mca-PLGLDpa-AR-NH2 as substrate preincubated for 30 mins by fluorescence assay; details: read-out: Ki(app); procedure, shortened: as §1
T1 sequence (P14780 whole entry): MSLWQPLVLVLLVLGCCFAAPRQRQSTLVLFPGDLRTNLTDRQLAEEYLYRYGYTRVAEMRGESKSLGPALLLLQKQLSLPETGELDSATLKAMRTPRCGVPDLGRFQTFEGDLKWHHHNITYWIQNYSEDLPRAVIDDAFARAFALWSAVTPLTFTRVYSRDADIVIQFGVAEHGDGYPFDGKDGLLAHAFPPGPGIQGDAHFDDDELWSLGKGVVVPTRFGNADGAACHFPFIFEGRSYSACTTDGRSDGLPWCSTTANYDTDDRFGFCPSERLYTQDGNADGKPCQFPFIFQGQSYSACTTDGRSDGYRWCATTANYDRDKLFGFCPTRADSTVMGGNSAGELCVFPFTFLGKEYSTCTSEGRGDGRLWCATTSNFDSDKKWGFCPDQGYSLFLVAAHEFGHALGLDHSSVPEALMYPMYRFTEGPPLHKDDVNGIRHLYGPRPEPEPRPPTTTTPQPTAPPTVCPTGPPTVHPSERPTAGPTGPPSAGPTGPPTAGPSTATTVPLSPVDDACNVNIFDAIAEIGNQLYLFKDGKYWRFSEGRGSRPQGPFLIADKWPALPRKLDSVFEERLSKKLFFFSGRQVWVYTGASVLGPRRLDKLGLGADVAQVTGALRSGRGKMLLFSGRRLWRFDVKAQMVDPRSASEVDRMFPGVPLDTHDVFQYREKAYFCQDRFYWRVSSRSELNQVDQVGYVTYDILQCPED

Matrilysin = target: T2, Matrilysin (Homo sapiens, UniProt P09237); assay: Inhibition of MMP-7 (unknown origin) using Mca-PLGLDpa-AR-NH2 as substrate preincubated for 30 mins by fluorescence assay; details: read-out: Ki(app); procedure, shortened: as §1
T2 sequence (P09237 whole entry): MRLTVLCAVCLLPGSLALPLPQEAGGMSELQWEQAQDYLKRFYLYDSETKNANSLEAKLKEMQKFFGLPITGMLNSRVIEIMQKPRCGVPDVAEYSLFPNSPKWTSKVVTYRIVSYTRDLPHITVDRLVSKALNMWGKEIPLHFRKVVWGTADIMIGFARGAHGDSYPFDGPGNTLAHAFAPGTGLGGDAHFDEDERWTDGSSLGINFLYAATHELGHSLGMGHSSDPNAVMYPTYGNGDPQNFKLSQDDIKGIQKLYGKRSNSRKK

Stromelysin-1 = Stromelysin-1 (Homo sapiens, UniProt P08254); assay: Inhibition of MMP-3 (unknown origin) using Mca-PLGLDpa-AR-NH2 as substrate preincubated for 30 mins by fluorescence assay; details: read-out: Ki(app); procedure, shortened: as §1
Chain of Stromelysin-1 (P08254 whole entry): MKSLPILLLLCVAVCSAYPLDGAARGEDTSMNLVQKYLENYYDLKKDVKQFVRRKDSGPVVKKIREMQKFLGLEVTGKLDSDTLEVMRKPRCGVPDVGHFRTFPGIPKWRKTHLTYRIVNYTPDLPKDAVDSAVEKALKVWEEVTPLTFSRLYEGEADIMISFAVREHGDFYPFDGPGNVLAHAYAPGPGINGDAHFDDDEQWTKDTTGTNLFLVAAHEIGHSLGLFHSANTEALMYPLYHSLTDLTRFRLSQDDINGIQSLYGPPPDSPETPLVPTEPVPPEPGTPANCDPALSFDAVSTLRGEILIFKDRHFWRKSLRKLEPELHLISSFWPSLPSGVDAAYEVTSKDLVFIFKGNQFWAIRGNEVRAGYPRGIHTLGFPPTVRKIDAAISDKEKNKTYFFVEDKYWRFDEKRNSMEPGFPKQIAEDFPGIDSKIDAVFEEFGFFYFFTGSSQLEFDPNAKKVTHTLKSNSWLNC

[3] = target: 72 kDa type IV collagenase (Homo sapiens, UniProt P08253); assay: Inhibition of MMP-2 (unknown origin) using Mca-PLGLDpa-AR-NH2 as substrate preincubated for 30 mins by fluorescence assay; details: read-out: Ki(app); procedure, shortened: as §1
Chain of 72 kDa type IV collagenase (P08253 whole entry): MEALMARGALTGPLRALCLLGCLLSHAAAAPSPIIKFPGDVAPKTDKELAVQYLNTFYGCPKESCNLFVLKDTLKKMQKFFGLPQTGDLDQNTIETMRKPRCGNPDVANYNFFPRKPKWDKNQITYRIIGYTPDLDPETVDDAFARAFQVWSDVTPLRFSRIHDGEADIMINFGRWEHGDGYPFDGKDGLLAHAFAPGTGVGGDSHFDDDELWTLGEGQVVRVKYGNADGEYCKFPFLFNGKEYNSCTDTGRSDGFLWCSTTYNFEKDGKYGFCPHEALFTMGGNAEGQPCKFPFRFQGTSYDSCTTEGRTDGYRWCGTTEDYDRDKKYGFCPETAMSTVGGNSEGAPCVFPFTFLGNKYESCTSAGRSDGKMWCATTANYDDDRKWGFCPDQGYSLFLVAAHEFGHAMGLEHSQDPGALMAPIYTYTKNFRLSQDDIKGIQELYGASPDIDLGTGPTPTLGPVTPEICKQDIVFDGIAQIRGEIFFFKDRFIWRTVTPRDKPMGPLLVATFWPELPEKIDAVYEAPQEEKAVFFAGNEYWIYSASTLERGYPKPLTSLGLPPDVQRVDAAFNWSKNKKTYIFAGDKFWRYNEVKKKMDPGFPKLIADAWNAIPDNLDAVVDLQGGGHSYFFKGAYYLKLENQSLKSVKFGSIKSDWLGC

Interstitial collagenase = target: T3, Interstitial collagenase (Homo sapiens, UniProt P03956); assay: Inhibition of MMP-1 (unknown origin) using Mca-PLGLDpa-AR-NH2 as substrate preincubated for 30 mins by fluorescence assay; details: read-out: Ki(app); procedure, shortened: as §1
T3 sequence (P03956 whole entry): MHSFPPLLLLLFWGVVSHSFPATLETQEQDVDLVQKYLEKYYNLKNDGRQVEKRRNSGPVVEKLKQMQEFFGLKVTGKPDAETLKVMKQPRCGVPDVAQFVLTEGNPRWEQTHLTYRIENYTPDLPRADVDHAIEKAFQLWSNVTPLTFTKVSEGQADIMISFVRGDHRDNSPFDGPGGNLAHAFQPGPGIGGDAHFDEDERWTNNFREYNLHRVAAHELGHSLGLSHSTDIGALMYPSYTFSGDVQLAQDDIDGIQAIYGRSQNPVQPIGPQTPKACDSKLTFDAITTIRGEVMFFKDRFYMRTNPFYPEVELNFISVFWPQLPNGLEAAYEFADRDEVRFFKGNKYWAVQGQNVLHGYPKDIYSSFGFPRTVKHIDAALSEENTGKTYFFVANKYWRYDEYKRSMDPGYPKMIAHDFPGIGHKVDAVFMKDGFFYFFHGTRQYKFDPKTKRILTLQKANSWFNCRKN

[4] = Cytotoxicity against human MSC assessed as cell killing up to 100 uM after 24 hrs by trypan blue staining-based hemocytometric analysis relative to control
Procedure, shortened: (§2)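 Low-passage hMSCs grown in αMEM with L-glutamine, penicillin, streptomycin, 20% FBS at 37°C, 5% CO2; fed every three days to 75% confluency, then given fresh media with inhibitor (log panel 1 μM to 100 μM, constant final DMSO) for 24 h. Cells washed with PBS, trypsinized, pelleted, Trypan Blue counted by hemocytometer; normalized to control, triplicate, mean ± SEM; >20% killing deemed cytotoxic.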

[5] = Cytotoxicity against human MSC assessed as reduction in cell number at 100 uM after 24 hrs by trypan blue staining-based hemocytometric analysis relative to control; design: scale not given: the % may be the effect or the level left; procedure, shortened: as §2
[6] = Stability of the compound in alpha-modified minimum essential medium at 10000 x IC50 up to 72 hrs in presence of fetal bovine serum; type: ADME; details: cattle
Procedure, shortened: (§3)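 Aliquots then incubated 30 min with MMP-9 (final ~1 nM) in HEPES buffer before substrate addition; relative rates (νi/νo) taken in triplicate and plotted versus time; mean ± SEM.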

[7] = target: T1, Matrix metalloproteinase-9; assay: Inhibition of MMP-9 (unknown origin) at 10000 x IC50 incubated up to 72 hrs prior to enzyme addition measured after 30 mins in presence of 20% fetal bovine serum; procedure, shortened: as §3

Row | SMILES | Ki [1] | Ki (Collagenase 3) | Ki [2] | Ki (Matrilysin) | Ki (Stromelysin-1) | Ki [3] | Ki (Interstitial collagenase) | Activity [4] | Activity [5] | Stability [6] | inhibition [7]
1 | O=S(=O)(N[C@@H]1CCC[C@@H]1S)c1ccc(Oc2ccccc2)cc1 | 25000 nM | > 100000 nM | > 1600 nM | > 200000 nM | > 200000 nM | 25000 nM | > 200000 nM | – | – | – | –
2 | O=S(=O)(N[C@H]1CCC[C@H]1S)c1ccc(Oc2ccccc2)cc1 | 68 nM | 160 nM | 280 nM | > 100000 nM | – | 430 nM | – | – | – | – | –
3 | O=S(=O)(N[C@H]1CCC[C@@H]1S)c1ccc(Oc2ccccc2)cc1 | 31 nM | 17 nM | 38 nM | > 100000 nM | > 200000 nM | 4.6 nM | 2100 nM | – | – | – | –
4 | O=S(=O)(N[C@@H]1CCC[C@H]1S)c1ccc(Oc2ccccc2)cc1 | 10 nM | 10 nM | 42 nM | 36000 nM | > 100000 nM | 67 nM | – | – | – | – | –
5 | O=S(=O)(N[C@H]1CNC[C@@H]1S)c1ccc(Oc2ccccc2)cc1 | – | – | – | > 200000 nM | – | – | 50000 nM | – | – | – | –
6 | O=S(=O)(N[C@@H]1CNC[C@H]1S)c1ccc(Oc2ccccc2)cc1 | – | – | – | 4100 nM | – | – | 6300 nM | – | – | – | –
7 | CNC(=O)[C@H](Cc1ccccc1)NC(=O)[C@@H](CC(C)C)S[C@H]1CN(C(C)=O)C[C@H]1S (mixture of isomers) | 6.2 nM | – | 5.7 nM | 91 nM | 990 nM | 14 nM | 99 nM | – | – | – | –
8 | CNC(=O)[C@H](Cc1ccccc1)NC(=O)[C@@H](CC(C)C)S[C@H]1CN(C(=O)CN2C(=O)c3ccccc3C2=O)C[C@H]1S (mixture of isomers) | 70 nM | – | 4.9 nM | 50 nM | 300 nM | 17 nM | 110 nM | – | – | – | –
9 | CNC(=O)[C@H](Cc1ccccc1)NC(=O)[C@@H](CC(C)C)S[C@H]1CN(C(=O)CCCN2C(=O)c3ccccc3C2=O)C[C@H]1S (mixture of isomers) | 6 nM | – | 3.9 nM | 12 nM | 31 nM | 8.5 nM | 75 nM | – | – | – | –
10 | CNC(=O)[C@H](Cc1ccccc1)NC(=O)[C@@H](CC(C)C)S[C@H]1CN(C(=O)CCCCCN2C(=O)c3ccccc3C2=O)C[C@H]1S (mixture of isomers) | 7 nM | – | 0.98 nM | 11 nM | 1.9 nM | 1.7 nM | 52 nM | – | – | – | –
11 | CNC(=O)[C@H](Cc1ccccc1)NC(=O)[C@@H](CC(C)C)S[C@H]1CNC[C@H]1S (mixture of isomers) | 310 nM | – | 5.3 nM | 230 nM | 4100 nM | 200 nM | 260 nM | – | – | – | –
12 | O=C(NCCN1C(=O)c2ccccc2C1=O)N1C[C@H](NS(=O)(=O)c2ccc(Oc3ccccc3)cc2)[C@@H](S)C1 (racemic) | – | – | – | > 12000 nM | – | – | – | <= 20% | – | – | –
13 | O=S(=O)(N[C@@H]1CCC[C@@H]1S)c1ccc(Oc2ccccc2)cc1 (racemic) | 410 nM | 200 nM | 970 nM | > 20000 nM | – | 810 nM | > 100000 nM | – | – | – | –
14 | O=S(=O)(N[C@H]1CCC[C@@H]1S)c1ccccc1 (racemic) | 3000 nM | 3400 nM | 9600 nM | > 50000 nM | > 200000 nM | 7200 nM | > 20000 nM | – | – | – | –
15 | O=S(=O)(N[C@H]1CCC[C@@H]1S)c1ccc(-c2ccccc2)cc1 (racemic) | 1200 nM | 230 nM | 630 nM | – | 10000 nM | 240 nM | 10000 nM | – | – | – | –
16 | O=S(=O)(N[C@H]1CCC[C@@H]1S)c1ccc(Oc2ccccc2)cc1 (racemic) [listing 1 of 2 here] | 18 nM | 15 nM | 25 nM | > 20000 nM | – | 18 nM | 3400 nM | <= 20% | 40% | Stable | –
17 | O=S(=O)(N[C@H]1CCC[C@@H]1O)c1ccc(Oc2ccccc2)cc1 (racemic) | > 200000 nM | 100000 nM | 200000 nM | > 200000 nM | > 200000 nM | 50000 nM | > 200000 nM | – | – | – | –
18 | O=C(N[C@H]1CCC[C@@H]1S)c1ccc(Oc2ccccc2)cc1 (racemic) | > 25000 nM | 28000 nM | 4300 nM | 5700 nM | > 200000 nM | 5700 nM | > 200000 nM | – | – | – | –
19 | O=S(=O)(N[C@H]1CNC[C@@H]1S)c1ccc(Oc2ccccc2)cc1 (racemic) | – | – | – | > 25000 nM | – | – | 25000 nM | – | – | – | –
20 | NC(=O)N1C[C@H](NS(=O)(=O)c2ccc(Oc3ccccc3)cc2)[C@@H](S)C1 (racemic) | – | – | – | > 25000 nM | – | – | – | <= 20% | – | Stable | –
21 | CN([C@H]1CN(C(N)=O)C[C@@H]1S)S(=O)(=O)c1ccc(Oc2ccccc2)cc1 (racemic) | – | – | 1.1 nM | > 25000 nM | – | – | – | – | – | – | –
22 | CC(=O)NCCCCCC(=O)N1C[C@H](NS(=O)(=O)c2ccc(Oc3ccccc3)cc2)[C@@H](S)C1 (racemic) | – | – | – | – | – | – | > 6000 nM | <= 20% | – | Stable | –
23 | Cl.NCCCCCC(=O)N1C[C@H](NS(=O)(=O)c2ccc(Oc3ccccc3)cc2)[C@@H](S)C1 (racemic) | 6.6 nM | – | 3.6 nM | – | – | 3.1 nM | > 3000 nM | <= 20% | – | Stable | Active
24 | NCCCCCC(=O)N1C[C@H](NS(=O)(=O)c2ccc(Oc3ccccc3)cc2)[C@@H](O)C1 (racemic) | 85000 nM | > 200000 nM | 30000 nM | > 100000 nM | > 100000 nM | 7000 nM | > 50000 nM | – | – | – | –
25 | O=S(=O)(N[C@H]1CCC[C@@H]1S)c1ccc(Oc2ccccc2)cc1 (racemic) [listing 2 of 2 here] | – | – | – | – | – | – | – | – | – | – | Active
